According to PMC6980386 (Traffic (Copenhagen, Denmark), 2019):

Experiments:
FL huCD4 N2A = FL huCD4 N2A (Homo sapiens, UniProt P01730, N2A); assay: CADA down-modulation of cellular huCD4; format: cell-based
In short: (§1)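 HEK293T cells, seeded overnight in DMEM with 10% serum, 1 mM sodium pyruvate and 0.075% NaHCO₃, were lipofected with full-length human CD4 (WT or mutant). Test compound in DMSO was added 6 h post-transfection as 1:5 serial dilutions (50–0.016 μM) for 48 h. Surface CD4 was stained with FITC/APC anti-CD4 (SK3) and read by flow cytometry. IC50 is 50% of the untreated signal, from four-parameter fits of ≥3 replicate experiments. FC is mutant/WT mean IC50.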

FL huCD4 R3A = FL huCD4 R3A (Homo sapiens, UniProt P01730, R3A); assay: CADA down-modulation of cellular huCD4; format: cell-based
In short: as §1

FL huCD4 F7A = FL huCD4 F7A (Homo sapiens, UniProt P01730, F7A); assay: CADA down-modulation of cellular huCD4; format: cell-based
In short: as §1

FL huCD4 L12A = FL huCD4 L12A (Homo sapiens, UniProt P01730, L12A); assay: CADA down-modulation of cellular huCD4; format: cell-based
In short: as §1

FL huCD4 V13A = FL huCD4 V13A (Homo sapiens, UniProt P01730, V13A); assay: CADA down-modulation of cellular huCD4; format: cell-based
In short: as §1

FL huCD4 L14A = FL huCD4 L14A (Homo sapiens, UniProt P01730, L14A); assay: CADA down-modulation of cellular huCD4; format: cell-based
In short: as §1

FL huCD4 L18A = FL huCD4 L18A (Homo sapiens, UniProt P01730, L18A); assay: CADA down-modulation of cellular huCD4; format: cell-based
In short: as §1

FL huCD4 L19A = FL huCD4 L19A (Homo sapiens, UniProt P01730, L19A); assay: CADA down-modulation of cellular huCD4; format: cell-based
In short: as §1

FL huCD4 P20A = FL huCD4 P20A (Homo sapiens, UniProt P01730, P20A); assay: CADA down-modulation of cellular huCD4; format: cell-based
In short: as §1

FL huCD4 A21V = FL huCD4 A21V (Homo sapiens, UniProt P01730, A21V); assay: CADA down-modulation of cellular huCD4; format: cell-based
In short: as §1

FL huCD4 Q24A = FL huCD4 Q24A (Homo sapiens, UniProt P01730, Q24A); assay: CADA down-modulation of cellular huCD4; format: cell-based
In short: as §1

FL huCD4 G31A = FL huCD4 G31A (Homo sapiens, UniProt P01730, G31A); assay: CADA down-modulation of cellular huCD4; format: cell-based
In short: as §1

FL huCD4 K32A = FL huCD4 K32A (Homo sapiens, UniProt P01730, K32A); assay: CADA down-modulation of cellular huCD4; format: cell-based; details: read-out: Cellular huCD4 IC50 (μM) Mean, HEK293T, CADA 48h
In short: as §1

huCD4_1–32-YFP P6A = huCD4_1–32-YFP P6A (Homo sapiens, UniProt P01730, P6A); assay: CADA inhibition of huCD4_1–32-YFP secretion; format: cell-based
In short: (§2)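 HEK293T cells were grown in DMEM with 10% FBS and 10 mM HEPES, seeded and left to adhere overnight, then transiently transfected with plasmid by Lipofectamine. Test compound was added 6 h after transfection as a 1:5 serial dilution (50 to 0.016 μM) for 48 h. Secreted YFP in the supernatant was captured on GFP-Trap magnetic beads for 1 h, washed with PBS and measured by flow cytometry. IC50 is the concentration that halves the signal relative to the untreated control, taken from a four-parameter fit of at least three replicate experiments. FC is the mutant mean IC50 divided by the WT mean IC50.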

huCD4_1–32-YFP L16A = huCD4_1–32-YFP L16A (Homo sapiens, UniProt P01730, L16A); assay: CADA inhibition of huCD4_1–32-YFP secretion; format: cell-based
In short: as §2

huCD4_1–32-YFP A17V = huCD4_1–32-YFP A17V (Homo sapiens, UniProt P01730, A17V); assay: CADA inhibition of huCD4_1–32-YFP secretion; format: cell-based
In short: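 HEK293T cells were lipofected with human CD4 residues 1–32 fused to the N-terminus of YFP (secreted, no membrane anchor). Test compound was added 6 h post-transfection as 1:5 serial dilutions (50–0.016 μM) for 48 h. Supernatant was captured on GFP-Trap magnetic beads for 1 h, washed in PBS, and YFP was read by flow cytometry. IC50 is 50% of the untreated control, from four-parameter fits of ≥3 replicate experiments. FC is mutant/WT mean IC50.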

huCD4_1–32-YFP L30A = huCD4_1–32-YFP L30A (Homo sapiens, UniProt P01730, L30A); assay: CADA inhibition of huCD4_1–32-YFP secretion; format: cell-based
In short: as §2

huCD4_1–32-YFP Q15A;P20A = huCD4_1–32-YFP Q15A;P20A (Homo sapiens, UniProt P01730, P20A/Q15A); assay: CADA inhibition of huCD4_1–32-YFP secretion; format: cell-based; details: HEK293T, 48h
In short: as §2

FL huCD4 K27R = FL huCD4 K27R (Homo sapiens, UniProt P01730, K27R); assay: CADA down-modulation of cellular huCD4; format: cell-based; details: HEK293T, 48h
In short: as §1

[1] = target: truncated huCD4 D1D2 K26A (Homo sapiens, UniProt P01730, K26A); assay: Cell-free in vitro translation and translocation; format: biochemical
In short: (§3)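 Proteinase K protection 30 min on ice, quenched with PMSF. Pellets washed in low-salt buffer (HEPES pH 7.6), then SDS-PAGE and phosphor imaging. Translocation normalised to untreated WT. Two to five independent experiments; Welch's t test.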

[2] = target: truncated huCD4 D1D2 K27A (Homo sapiens, UniProt P01730, K27A); assay: Cell-free in vitro translation and translocation; format: biochemical; details: 15 μM CADA
In short: as §3

bovine pre-prolactin = details: cited from earlier work
sortilin = details: second substrate, proteomic study; cited from earlier work
[3] = + less, − more sensitive to CADA
[4] = read-out: Cellular huCD4 IC50 (μM) Mean, HEK293T, CADA 48h
[5] = read-out: Secreted YFP IC50 (μM) Mean, HEK293T, CADA 48h

C=C1CN(S(=O)(=O)c2ccc(C)cc2)CCCN(Cc2ccccc2)CCCN(S(=O)(=O)c2ccc(C)cc2)C1 [CADA, Cyclotriazadisulfonamide]
Cellular huCD4 FC (fold change of mean IC50 relative to WT) (FL huCD4 N2A; [3]): +1.4 | IC50 (FL huCD4 N2A; [4]): 0.73 µM | Cellular huCD4 FC (fold change of mean IC50 relative to WT) (FL huCD4 R3A; [3]): −1.1 | IC50 (FL huCD4 R3A; [4]): 0.47 µM | Cellular huCD4 FC (fold change of mean IC50 relative to WT) (FL huCD4 F7A; [3]): −4.2 | IC50 (FL huCD4 F7A; [4]): 0.13 µM | enhanced CADA sensitivity relative to WT (FL huCD4 L12A): 8 fold | Cellular huCD4 FC (fold change of mean IC50 relative to WT) (FL huCD4 L12A; [3]): −7.7 | IC50 (FL huCD4 L12A; [4]): 0.07 µM | Cellular huCD4 FC (fold change of mean IC50 relative to WT) (FL huCD4 V13A; [3]): −3.9 | IC50 (FL huCD4 V13A; [4]): 0.14 µM | Cellular huCD4 FC (fold change of mean IC50 relative to WT) (FL huCD4 L14A; [3]): −1.2 | IC50 (FL huCD4 L14A; [4]): 0.46 µM | Cellular huCD4 FC (fold change of mean IC50 relative to WT) (FL huCD4 L18A; [3]): −5.4 | IC50 (FL huCD4 L18A; [4]): 0.1 µM | Cellular huCD4 FC (fold change of mean IC50 relative to WT) (FL huCD4 L19A; [3]): +1.9 | IC50 (FL huCD4 L19A; [4]): 1.04 µM | Cellular huCD4 FC (fold change of mean IC50 relative to WT) (FL huCD4 P20A; [3]): +4.4 | IC50 (FL huCD4 P20A; [4]): 2.35 µM | Cellular huCD4 FC (fold change of mean IC50 relative to WT) (FL huCD4 A21V; [3]): +1.6 | IC50 (FL huCD4 A21V; [4]): 0.87 µM | Cellular huCD4 FC (fold change of mean IC50 relative to WT) (FL huCD4 Q24A; [3]): +2.3 | IC50 (FL huCD4 Q24A; [4]): 1.22 µM | Cellular huCD4 FC (fold change of mean IC50 relative to WT) (FL huCD4 G31A; [3]): +1.3 | IC50 (FL huCD4 G31A; [4]): 0.72 µM | IC50 (FL huCD4 K32A): 1.42 µM | Secreted YFP FC (fold change of mean IC50 relative to WT) (huCD4_1–32-YFP P6A; [3]): −2.3 | IC50 (huCD4_1–32-YFP P6A; [5]): 0.55 µM | Secreted YFP FC (fold change of mean IC50 relative to WT) (huCD4_1–32-YFP L16A; [3]): −3.2 | IC50 (huCD4_1–32-YFP L16A; [5]): 0.4 µM | Secreted YFP FC (fold change of mean IC50 relative to WT) (huCD4_1–32-YFP A17V; [3]): >+39 | IC50 (huCD4_1–32-YFP A17V; [5]): > 50 µM | Secreted YFP FC (fold change of mean IC50 relative to WT) (huCD4_1–32-YFP L30A; [3]): −1.2 | IC50 (huCD4_1–32-YFP L30A; [5]): 1.08 µM | sensitivity to CADA (huCD4_1–32-YFP Q15A;P20A): no longer responded to CADA | sensitivity to CADA (FL huCD4 K27R): kept full sensitivity to CADA | sensitivity of translocation towards CADA compared to WT ([1]; 15 μM CADA): significantly reduced sensitivity to CADA | effect of CADA on co-translational translocation ([1]; increasing doses of CADA): still responded to CADA, although to a lesser extent as compared to WT huCD4 | sensitivity of translocation towards CADA compared to WT [2]: significantly reduced sensitivity to CADA | sensitivity of bovine pre-prolactin to CADA (bovine pre-prolactin): completely resistant to CADA | susceptibility of sortilin to CADA (sortilin): lower susceptibility to the compound as compared to huCD4
